This is an account of results in ChEMBL document CHEMBL1157011, “8-Sulfonyl-substituted tetrahydro-1H-pyrido[4,3-b]indoles as 5-HT6 receptor antagonists” (Eur J Med Chem, 2010).

Test [1] deals with T1, 5-hydroxytryptamine receptor 6 (Homo sapiens, UniProt P50406). Description: Binding affinity to human recombinant 5HT6 receptor by radioligand displacement assay. In a few lines: (§1)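 Competitive displacement of the corresponding radioligand, run by an outside contract lab under its internal protocols. Data from one representative experiment in duplicate.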
T1 sequence (P50406 whole entry): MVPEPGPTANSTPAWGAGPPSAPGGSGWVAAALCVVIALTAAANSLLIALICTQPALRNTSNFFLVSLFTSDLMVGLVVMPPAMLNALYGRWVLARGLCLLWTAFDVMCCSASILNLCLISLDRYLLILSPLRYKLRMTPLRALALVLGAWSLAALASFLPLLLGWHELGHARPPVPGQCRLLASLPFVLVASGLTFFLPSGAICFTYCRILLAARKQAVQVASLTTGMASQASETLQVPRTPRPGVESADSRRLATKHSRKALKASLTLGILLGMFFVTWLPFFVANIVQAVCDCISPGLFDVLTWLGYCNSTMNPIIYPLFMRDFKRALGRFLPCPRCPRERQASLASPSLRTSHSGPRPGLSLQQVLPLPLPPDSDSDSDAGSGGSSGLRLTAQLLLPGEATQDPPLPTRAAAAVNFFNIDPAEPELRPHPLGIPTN
A general note: Displacement assays read how much labelled ligand stays bound in the presence of the test substance.

The target of test [2] is 5-hydroxytryptamine receptor 7 (Homo sapiens, UniProt P34969). Description: Binding affinity to 5HT7 receptor by radioligand displacement assay. A digest of the protocol:
as §1

Test [3] addresses 5-hydroxytryptamine receptor 6 (Rattus norvegicus, UniProt P31388). Description: Binding affinity to rat recombinant 5HT6 receptor.
Test [4] has as its target T2, 5-hydroxytryptamine receptor 1A (Homo sapiens, UniProt P08908).
T2 sequence (P08908 whole entry): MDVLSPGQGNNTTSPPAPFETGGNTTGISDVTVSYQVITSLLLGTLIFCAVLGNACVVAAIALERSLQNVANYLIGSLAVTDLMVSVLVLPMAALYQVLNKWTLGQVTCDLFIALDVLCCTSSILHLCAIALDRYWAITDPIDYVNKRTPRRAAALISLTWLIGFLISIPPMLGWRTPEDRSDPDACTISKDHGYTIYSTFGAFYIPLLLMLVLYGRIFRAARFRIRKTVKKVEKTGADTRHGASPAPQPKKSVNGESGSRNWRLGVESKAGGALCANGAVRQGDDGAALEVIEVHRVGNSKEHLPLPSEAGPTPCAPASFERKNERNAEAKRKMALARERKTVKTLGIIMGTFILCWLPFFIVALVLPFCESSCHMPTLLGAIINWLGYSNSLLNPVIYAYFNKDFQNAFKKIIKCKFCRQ
Description: Binding affinity to 5HT1A receptor by radioligand displacement assay.

The target in test [5] is T1, 5-hydroxytryptamine receptor 6. Description: Binding affinity to human recombinant 5HT6 receptor.
Test [6] deals with T3, 5-hydroxytryptamine receptor 2C (Homo sapiens, UniProt P28335).
T3 sequence (P28335 whole entry): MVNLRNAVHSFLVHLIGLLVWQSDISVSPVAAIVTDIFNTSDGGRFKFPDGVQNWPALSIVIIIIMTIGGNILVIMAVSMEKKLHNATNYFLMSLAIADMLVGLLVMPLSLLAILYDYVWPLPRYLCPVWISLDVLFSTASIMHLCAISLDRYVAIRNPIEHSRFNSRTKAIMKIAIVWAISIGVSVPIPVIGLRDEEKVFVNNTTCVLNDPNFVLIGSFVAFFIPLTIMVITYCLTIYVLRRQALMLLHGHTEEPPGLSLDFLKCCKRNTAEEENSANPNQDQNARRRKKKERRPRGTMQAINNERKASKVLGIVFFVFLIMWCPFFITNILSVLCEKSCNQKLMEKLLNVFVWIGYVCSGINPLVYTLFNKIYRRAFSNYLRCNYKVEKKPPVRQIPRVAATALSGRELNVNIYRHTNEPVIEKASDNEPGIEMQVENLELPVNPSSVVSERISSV
Description: Binding affinity to 5HT2C receptor by radioligand displacement assay. A digest of the protocol:
as §1

The target of test [7] is T1, 5-hydroxytryptamine receptor 6. Description: Antagonist activity at human recombinant 5HT6 receptor expressed in HEK293 cells assessed as inhibition of serotonin-induced cAMP production by LANCE assay relative to serotonin. It is filed as functional, cell-based. In a few lines:
(§2)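 HEK-293 cells with a tetracycline-inducible (T-Rex) human 5-HT6 receptor, grown in DMEM/10% FBS with blasticidin S and zeocin and induced with tetracycline the day before. Medium was swapped for HBSS with 1 mM MgCl2, 1 mM CaCl2, IBMX and 5 mM HEPES, pH 7.4. Compounds (0.1% DMSO) were added 15 min at RT, then 10 nM serotonin for 30 min. cAMP read by LANCE; 2 independent experiments in duplicate.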

In test [8] the target is T4, Alpha-1A adrenergic receptor (Homo sapiens) (UniProt P35348).
T4 sequence (whole entry): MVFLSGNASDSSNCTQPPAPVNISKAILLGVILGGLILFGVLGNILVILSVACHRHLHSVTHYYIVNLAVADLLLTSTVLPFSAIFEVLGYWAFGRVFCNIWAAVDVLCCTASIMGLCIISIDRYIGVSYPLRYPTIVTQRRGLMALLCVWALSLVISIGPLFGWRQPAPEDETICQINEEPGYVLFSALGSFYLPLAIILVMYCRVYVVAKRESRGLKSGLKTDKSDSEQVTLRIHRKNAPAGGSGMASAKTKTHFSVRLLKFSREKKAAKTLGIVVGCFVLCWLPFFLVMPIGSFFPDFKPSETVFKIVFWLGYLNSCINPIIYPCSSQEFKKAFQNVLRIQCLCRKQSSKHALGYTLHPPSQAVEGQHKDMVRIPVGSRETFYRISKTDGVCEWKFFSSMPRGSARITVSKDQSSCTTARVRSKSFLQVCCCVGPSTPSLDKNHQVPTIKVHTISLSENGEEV
Description: Binding affinity to adrenergic alpha1A receptor at 10 uM by radioligand displacement assay. In a few lines:
(§3)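 Target specificity panel: single-concentration competitive displacement of each target's radioligand, with compound at 1 µM or 10 µM as stated per line. Run by an outside contract lab under its internal protocols; mean ± SE, n = 2.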

For test [9], the target named is Sodium-dependent noradrenaline transporter (Homo sapiens) (UniProt P23975). Description: Binding affinity to norepinephrine transporter at 10 uM by radioligand displacement assay. In a few lines: as §3
Sodium-dependent noradrenaline transporter (Homo sapiens), sequence (P23975 whole entry): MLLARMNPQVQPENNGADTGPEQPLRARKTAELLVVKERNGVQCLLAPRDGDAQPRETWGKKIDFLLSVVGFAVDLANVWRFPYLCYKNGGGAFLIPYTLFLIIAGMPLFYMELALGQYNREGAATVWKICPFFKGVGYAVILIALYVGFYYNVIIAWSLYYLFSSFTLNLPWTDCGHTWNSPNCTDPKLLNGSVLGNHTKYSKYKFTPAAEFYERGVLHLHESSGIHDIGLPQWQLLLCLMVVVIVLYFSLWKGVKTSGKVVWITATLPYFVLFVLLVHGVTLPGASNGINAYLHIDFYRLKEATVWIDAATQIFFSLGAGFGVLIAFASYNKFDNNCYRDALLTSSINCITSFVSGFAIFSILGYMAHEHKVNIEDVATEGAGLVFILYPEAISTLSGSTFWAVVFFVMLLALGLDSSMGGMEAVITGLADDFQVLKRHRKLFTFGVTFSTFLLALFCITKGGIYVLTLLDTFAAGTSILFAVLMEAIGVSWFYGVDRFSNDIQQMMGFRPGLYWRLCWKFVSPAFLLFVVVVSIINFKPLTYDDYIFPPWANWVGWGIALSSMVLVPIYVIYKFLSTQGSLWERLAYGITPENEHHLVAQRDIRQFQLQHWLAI
The target of test [10] is T5, Alpha-1B adrenergic receptor (Homo sapiens) (UniProt P35368).
T5 sequence (whole entry): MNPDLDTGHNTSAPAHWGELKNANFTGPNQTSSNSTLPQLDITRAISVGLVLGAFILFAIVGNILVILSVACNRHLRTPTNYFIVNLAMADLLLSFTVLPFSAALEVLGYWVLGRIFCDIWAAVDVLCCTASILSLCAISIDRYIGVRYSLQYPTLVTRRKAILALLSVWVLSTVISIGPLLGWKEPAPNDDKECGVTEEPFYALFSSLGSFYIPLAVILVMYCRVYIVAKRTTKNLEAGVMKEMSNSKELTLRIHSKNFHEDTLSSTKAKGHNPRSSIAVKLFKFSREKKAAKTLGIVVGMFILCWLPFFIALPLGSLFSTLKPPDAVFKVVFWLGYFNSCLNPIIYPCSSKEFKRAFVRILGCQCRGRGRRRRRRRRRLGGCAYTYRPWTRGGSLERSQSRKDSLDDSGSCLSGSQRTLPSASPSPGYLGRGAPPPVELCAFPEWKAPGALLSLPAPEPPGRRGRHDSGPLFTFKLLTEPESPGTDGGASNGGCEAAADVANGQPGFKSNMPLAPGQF
Description: Binding affinity to adrenergic Alpha-1B receptor at 10 uM by radioligand displacement assay. A digest of the protocol:
as §3

Test [11] deals with T6, Alpha-2A adrenergic receptor (Homo sapiens) (UniProt P08913).
T6 sequence (whole entry): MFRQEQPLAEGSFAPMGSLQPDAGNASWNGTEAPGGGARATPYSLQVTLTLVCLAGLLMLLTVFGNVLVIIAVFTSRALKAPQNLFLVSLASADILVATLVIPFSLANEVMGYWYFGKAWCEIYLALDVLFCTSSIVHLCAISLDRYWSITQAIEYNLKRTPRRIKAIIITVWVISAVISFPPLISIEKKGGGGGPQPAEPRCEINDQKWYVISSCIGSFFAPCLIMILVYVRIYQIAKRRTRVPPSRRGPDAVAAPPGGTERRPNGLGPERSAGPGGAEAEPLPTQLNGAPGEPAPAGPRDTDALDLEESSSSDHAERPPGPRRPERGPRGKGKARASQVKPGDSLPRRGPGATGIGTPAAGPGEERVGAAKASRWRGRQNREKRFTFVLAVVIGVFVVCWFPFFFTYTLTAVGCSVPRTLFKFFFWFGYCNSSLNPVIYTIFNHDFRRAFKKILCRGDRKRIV
Description: Binding affinity to adrenergic alpha2A receptor at 10 uM by radioligand displacement assay. In a few lines:
as §3

Test [12] deals with D(3) dopamine receptor (Homo sapiens) (UniProt P35462). Description: Binding affinity to dopamine D3 receptor at 10 uM by radioligand displacement assay. In a few lines: as §3
D(3) dopamine receptor (Homo sapiens), sequence (P35462 whole entry): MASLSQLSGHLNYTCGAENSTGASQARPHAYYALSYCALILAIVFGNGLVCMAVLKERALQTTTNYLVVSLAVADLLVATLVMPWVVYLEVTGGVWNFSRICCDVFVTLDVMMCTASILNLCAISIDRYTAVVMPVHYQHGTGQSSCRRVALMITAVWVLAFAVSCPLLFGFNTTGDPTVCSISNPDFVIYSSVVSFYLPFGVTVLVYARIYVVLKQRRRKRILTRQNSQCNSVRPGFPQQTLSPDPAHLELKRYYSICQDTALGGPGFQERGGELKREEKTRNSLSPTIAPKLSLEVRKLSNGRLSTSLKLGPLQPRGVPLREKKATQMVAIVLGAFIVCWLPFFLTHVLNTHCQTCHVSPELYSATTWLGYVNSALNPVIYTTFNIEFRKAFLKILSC
In test [13] the target is Sigma non-opioid intracellular receptor 1 (Homo sapiens) (UniProt Q99720). Description: Binding affinity to sigma 1 receptor at 10 uM by radioligand displacement assay. A digest of the protocol: as §3
Sigma non-opioid intracellular receptor 1 (Homo sapiens), sequence (Q99720 whole entry): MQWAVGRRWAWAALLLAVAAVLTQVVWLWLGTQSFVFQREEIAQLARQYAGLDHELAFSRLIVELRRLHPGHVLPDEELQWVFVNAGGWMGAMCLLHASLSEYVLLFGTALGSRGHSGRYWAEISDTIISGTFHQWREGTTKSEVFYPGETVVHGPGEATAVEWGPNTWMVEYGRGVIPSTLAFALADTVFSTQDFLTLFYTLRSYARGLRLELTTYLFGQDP
In test [14] the target is T7, Alpha-1D adrenergic receptor (Homo sapiens) (UniProt P25100).
T7 sequence (whole entry): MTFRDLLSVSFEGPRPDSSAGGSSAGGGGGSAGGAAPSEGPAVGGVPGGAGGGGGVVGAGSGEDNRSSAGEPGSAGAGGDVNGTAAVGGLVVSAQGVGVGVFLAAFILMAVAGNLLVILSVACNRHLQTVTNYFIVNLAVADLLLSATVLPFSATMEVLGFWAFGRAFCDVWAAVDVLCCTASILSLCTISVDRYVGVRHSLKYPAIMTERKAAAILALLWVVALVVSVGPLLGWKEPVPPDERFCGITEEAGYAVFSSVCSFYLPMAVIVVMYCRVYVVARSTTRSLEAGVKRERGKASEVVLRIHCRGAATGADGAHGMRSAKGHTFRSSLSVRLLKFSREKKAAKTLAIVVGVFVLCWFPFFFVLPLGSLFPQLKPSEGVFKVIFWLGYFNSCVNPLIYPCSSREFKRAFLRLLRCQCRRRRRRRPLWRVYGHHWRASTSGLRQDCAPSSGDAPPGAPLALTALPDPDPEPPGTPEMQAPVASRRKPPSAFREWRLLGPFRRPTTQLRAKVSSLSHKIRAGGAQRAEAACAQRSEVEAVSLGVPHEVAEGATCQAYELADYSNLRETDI
Description: Binding affinity to adrenergic Alpha-1D receptor at 10 uM by radioligand displacement assay. A digest of the protocol: as §3

Test [15] has as its target Sodium-dependent dopamine transporter (Homo sapiens) (UniProt Q01959). Description: Binding affinity to dopamine transporter at 10 uM by radioligand displacement assay. In a few lines: as §3
The target of test [16] is T1, 5-hydroxytryptamine receptor 6. Description: Antagonist activity at human recombinant 5HT6 receptor expressed in HEK293 cells assessed as inhibition of serotonin-induced cAMP production by LANCE assay. To be noted: read-out: IC50. It is filed as functional, cell-based. A digest of the protocol: as §2
A general note: Cyclic AMP is a second messenger, typically raised through Gs and lowered through Gi signalling.

Usually Ki stands for the dissociation constant of the complex between target and ligand, obtained from inhibition or displacement. The term IC50 denotes the concentration that inhibits the measured activity by half.

Molecules are shown by their SMILES. Activity calls are given as the source filed them. The rule behind the calls is not given here.

5-hydroxytryptamine receptor 7, sequence (P34969 whole entry): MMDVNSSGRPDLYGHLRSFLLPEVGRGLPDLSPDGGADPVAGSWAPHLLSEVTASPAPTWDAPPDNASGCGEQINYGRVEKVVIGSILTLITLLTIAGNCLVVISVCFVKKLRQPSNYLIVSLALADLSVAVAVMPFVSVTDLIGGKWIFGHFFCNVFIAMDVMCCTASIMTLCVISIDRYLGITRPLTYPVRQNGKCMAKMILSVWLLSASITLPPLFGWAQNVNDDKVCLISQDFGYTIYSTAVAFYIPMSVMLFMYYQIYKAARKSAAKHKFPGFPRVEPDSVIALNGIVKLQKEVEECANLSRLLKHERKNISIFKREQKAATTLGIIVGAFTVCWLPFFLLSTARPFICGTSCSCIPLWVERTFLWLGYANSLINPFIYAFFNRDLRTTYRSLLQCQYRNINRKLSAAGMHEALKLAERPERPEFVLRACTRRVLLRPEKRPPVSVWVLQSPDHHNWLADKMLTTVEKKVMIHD
5-hydroxytryptamine receptor 6 (Rattus norvegicus, UniProt P31388), sequence (P31388 whole entry): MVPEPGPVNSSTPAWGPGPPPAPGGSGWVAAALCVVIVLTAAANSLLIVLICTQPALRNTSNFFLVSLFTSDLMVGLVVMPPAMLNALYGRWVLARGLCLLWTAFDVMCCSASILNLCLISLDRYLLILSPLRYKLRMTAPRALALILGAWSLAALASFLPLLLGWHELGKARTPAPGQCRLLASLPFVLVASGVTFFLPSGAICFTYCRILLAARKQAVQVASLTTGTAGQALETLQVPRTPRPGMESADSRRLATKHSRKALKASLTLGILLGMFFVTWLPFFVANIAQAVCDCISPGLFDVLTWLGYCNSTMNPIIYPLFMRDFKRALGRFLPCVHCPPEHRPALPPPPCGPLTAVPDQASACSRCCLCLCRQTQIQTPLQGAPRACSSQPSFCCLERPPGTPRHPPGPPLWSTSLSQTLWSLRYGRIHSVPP
Sodium-dependent dopamine transporter (Homo sapiens), sequence (Q01959 whole entry): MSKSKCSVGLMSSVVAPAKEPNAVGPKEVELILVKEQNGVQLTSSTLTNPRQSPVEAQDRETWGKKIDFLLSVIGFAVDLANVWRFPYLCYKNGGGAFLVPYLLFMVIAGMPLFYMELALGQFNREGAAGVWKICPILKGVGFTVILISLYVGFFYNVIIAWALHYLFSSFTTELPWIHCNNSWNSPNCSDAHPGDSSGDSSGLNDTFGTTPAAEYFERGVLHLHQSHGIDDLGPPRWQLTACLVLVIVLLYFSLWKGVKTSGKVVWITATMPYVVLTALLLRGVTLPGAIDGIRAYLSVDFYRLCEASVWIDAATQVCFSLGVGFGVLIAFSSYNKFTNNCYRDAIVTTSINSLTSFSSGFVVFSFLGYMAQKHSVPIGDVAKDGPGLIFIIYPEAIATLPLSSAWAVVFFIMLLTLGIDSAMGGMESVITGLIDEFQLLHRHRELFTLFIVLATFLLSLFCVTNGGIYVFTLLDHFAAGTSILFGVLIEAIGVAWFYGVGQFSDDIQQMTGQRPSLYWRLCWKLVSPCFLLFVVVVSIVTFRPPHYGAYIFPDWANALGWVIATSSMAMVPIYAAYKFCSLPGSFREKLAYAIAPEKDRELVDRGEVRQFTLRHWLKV

For `Cc1ccc2c(c1)c1c(n2CCc2ccc(C)nc2)CCN(C)C1` [LATREPIRDINE], the Ki in [1] was 34 nM; in test [2], 8 nM; in [3], 119 nM; in [4] it was more than 100 nM; in test [5] it was 26 nM; in test [6], 76 nM. Besides, the Imax in test [7] was 100%.

For `CN1CCc2c(c3cc(S(=O)(=O)c4ccccc4)ccc3n2C)C1`, the result in test [8], in test [9], in test [10], in [11], in [12] and in [13] was Active. Also, the result in test [14] and in test [15] was Active. Moreover, the Ki in [1] was found to be 5.7 nM. Moreover, the Imax in test [7] is 100%.

Turning to `O=S(=O)(Nc1cccc(F)c1)c1ccc2[nH]c3c(c2c1)CN(Cc1ccccc1)CC3`, in [16], the IC50 was 3.9 µM. Besides, the Imax in [7] was 100%.

Turning to `Cc1ccc(S(=O)(=O)n2c3c(c4cc(S(=O)(=O)c5ccccc5)ccc42)CN(C)CC3)cc1`, the IC50 in test [16] worked out at 28 µM. The Imax in [7] came out at 100%.

Turning to `CN1CCc2c(c3cc(S(=O)(=O)c4ccccc4)ccc3n2CCc2ccccn2)C1`, the Imax in [7] was found to be 100%.

`CN1CCN(S(=O)(=O)c2ccc3[nH]c4c(c3c2)CN(C)CC4)CC1`: the Imax in test [7] worked out at 100%.
